PubChem BioAssay
Active and inactive are the calls of the source. Unless noted, no stated cut-off is given here; in the data, active means inhibition above about 30%; inactive means the rest.

Experiments:
[1] = Her2 expression decrease, cell viability multiplex – SKBR3 breast tumor cells, AlphaScreen, ATP viability, primary screen (AID 461;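 active means Her2 level under about 52% in both replicate screens, with viability over 70% of control, limit read from the data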;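 on Her2 level: lower value means less Her2 protein in the cells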;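 on viability: percent of carrier control wells set as 100% viability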); conditions: SKBR3 Her2 protein level, 18-24 h, measured here: SKBR3 viability, ATP luminescence, at 10 µM
[2] = target: Receptor tyrosine-protein kinase erbB-2 (Homo sapiens) (UniProt P04626); test: as above; conditions: 18-24 h, at 10 µM, stronger effect = lower value
[3] = reduced viability of SK-BR-3 breast cancer cells – cell-based, 24 h, human, pilot screen (AID 572;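 active means viability at or below 10% of carrier control in both of two separate runs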;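 further: compound exposure lasted between 18 and 24 h rather than exactly 24 h; 100% = carrier-treated control wells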); conditions: SK-BR-3 viability, CellTiter-Glo luminescence, at 10 µM, stronger effect = lower value
[4] = HUVEC growth inhibition – cell-based, human, primary screen (AID 575;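 active means viability at or below 30% in both replicate assays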;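 further: 100% = median of untreated cell wells with 0.1% DMSO on each plate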); conditions: HUVEC proliferation, CellTiter-Glo luminescence, 72 h; at 10 µM; stronger effect = lower value
Summary of the method: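 Test system: primary human umbilical vein endothelial cells; medium: endothelial basal medium with 2% FBS plus growth supplements; dosing: 10 µM compound only; times: 72 h treatment at 37 °C; signal: CTG luminescence; read-out: % viability relative to median vehicle-well signal on each plate; control set: vehicle and MePR control wells; plate: 384-well, collagen-coated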

[5] = H69AR cell proliferation blockers – human, duplicate replicates, primary screen (AID 580;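 active means viability at or under a set limit in both replicates, limit being median viability minus 3 SD, cut at about 48% in these data, passing the limit was not always enough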;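 further: 100% = mean luminescence of untreated wells and 0% = no signal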); conditions: H69AR lung tumor cells viability, ATP luminescence, 72 h; at 10 µM; stronger effect = lower value
[6] = MRP1 drug-resistance reversers in H69AR cells – cell-based, doxorubicin co-treatment, pilot screen (AID 601;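 active means viability loss from added drug above about 55%, and viability with drug at most 40%, in both replicates, limit read from the data, passing the limit was not always enough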); conditions: CellTiter-Glo, 72 h, at 10 µM; for differential viability (reversal): stronger effect = higher value
[7] = yeast transport mutant growth inhibition pilot in 384-well plates, post-Golgi transport modulator project (AID 636; in the data active means inhibition above about 31%); conditions: absorbance 615 nm, about 18 h, stronger effect = higher value
[8] = growth suppression of yeast trafficking mutant, preliminary HTS, modulators of trafficking downstream of Golgi apparatus project, 1536-format plate, OD 615 nm (AID 637); conditions: yeast transport mutant growth, absorbance 615 nm, 18 h; stronger effect = higher value
[9] = H69AR cells + 2 uM doxorubicin, measured here: viability with 2 uM doxorubicin, stronger effect = lower value
[10] = H69AR cells, compound alone cytotoxicity

Chain of Receptor tyrosine-protein kinase erbB-2 (Homo sapiens) (P04626 whole entry, looked up): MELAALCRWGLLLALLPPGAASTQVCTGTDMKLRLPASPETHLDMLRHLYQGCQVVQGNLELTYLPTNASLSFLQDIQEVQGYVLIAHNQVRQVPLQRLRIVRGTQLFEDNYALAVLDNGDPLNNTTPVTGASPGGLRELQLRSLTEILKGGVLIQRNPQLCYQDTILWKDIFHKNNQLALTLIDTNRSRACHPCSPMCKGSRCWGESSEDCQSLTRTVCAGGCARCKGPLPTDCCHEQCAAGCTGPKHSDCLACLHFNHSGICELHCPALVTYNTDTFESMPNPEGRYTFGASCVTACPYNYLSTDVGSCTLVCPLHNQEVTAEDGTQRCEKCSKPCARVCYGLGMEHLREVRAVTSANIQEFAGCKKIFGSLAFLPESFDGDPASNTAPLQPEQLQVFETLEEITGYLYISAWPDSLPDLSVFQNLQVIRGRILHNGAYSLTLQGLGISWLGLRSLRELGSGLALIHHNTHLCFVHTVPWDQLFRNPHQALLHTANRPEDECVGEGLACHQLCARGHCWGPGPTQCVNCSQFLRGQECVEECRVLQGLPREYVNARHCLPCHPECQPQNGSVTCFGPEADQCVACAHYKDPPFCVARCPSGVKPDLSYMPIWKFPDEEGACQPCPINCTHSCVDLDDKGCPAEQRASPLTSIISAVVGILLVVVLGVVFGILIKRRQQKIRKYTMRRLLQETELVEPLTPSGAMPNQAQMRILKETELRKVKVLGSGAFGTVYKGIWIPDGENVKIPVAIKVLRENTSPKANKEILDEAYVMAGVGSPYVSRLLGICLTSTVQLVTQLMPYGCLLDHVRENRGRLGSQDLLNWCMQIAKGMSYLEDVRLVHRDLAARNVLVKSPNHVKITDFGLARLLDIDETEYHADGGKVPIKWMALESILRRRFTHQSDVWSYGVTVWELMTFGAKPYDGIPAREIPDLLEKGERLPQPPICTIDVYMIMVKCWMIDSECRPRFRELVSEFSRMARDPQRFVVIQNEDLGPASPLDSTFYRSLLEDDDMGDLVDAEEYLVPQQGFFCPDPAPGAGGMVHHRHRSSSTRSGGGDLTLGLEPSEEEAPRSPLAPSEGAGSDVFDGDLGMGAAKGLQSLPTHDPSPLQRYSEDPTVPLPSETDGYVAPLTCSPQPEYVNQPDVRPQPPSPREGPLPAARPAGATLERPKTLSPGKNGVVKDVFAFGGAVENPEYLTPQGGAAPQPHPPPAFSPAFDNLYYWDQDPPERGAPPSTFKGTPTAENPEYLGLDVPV

SMILES | viability [1] [%] | Her2 level [2] | viability [3] | viability [4] | viability [5] | differential viability (reversal) ([6]; H69AR cells + 2 uM doxorubicin) | viability [6, 9] [%] | viability [6, 10] [%] | inhibition [7] | inhibition [8]
CCC(=O)N1CCc2cc(S(=O)(=O)CCC(=O)Nc3ccc(C)c(F)c3)ccc21 | 100 | 98.5% (inactive) | 100% (inactive) | 91.6% (inactive) | 83.3% (inactive) | 2.27% (inactive) | 81.1 | 83.3 | -4% (inactive) | 1.8% (inactive)
O=C(CSc1nc2ccsc2c(=O)n1NC(=O)c1ccccc1)Nc1nccs1 | 105 | 86.5% (inactive) | 105% (inactive) | 96.9% (inactive) | 100% (inactive) | 2.06% (inactive) | 98 | 100 | -4.74% (inactive) | -2.83% (inactive)
CNC(=O)CSc1nnc(-c2cc(C)cc(C)c2)o1 | 94.5 | 99% (inactive) | 94.5% (inactive) | 93.4% (inactive) | 108% (inactive) | 13.4% (inactive) | 95.1 | 108 | -3.07% (inactive) | -3.06% (inactive)
CCOC(=O)c1ccc2[nH]c(C)c(CN3CCN(C)CC3)c(=O)c2c1 | 114 | 81% (inactive) | 114% (inactive) | 97.9% (inactive) | 91.4% (inactive) | -0.335% (inactive) | 91.8 | 91.4 | -7.03% (inactive) | 2.79% (inactive)
CCn1c(C(=O)OC)cc2c1ccn2-c1ccc(F)cc1 | 91 | 80.5% (inactive) | 91% (inactive) | 86.1% (inactive) | 83% (inactive) | 7.09% (inactive) | 75.9 | 83 | -5.13% (inactive) | -1.82% (inactive)
CCOC(=O)CSc1nnc(CCc2nc3ccccc3[nH]2)n1C | 118 | 112% (inactive) | 118% (inactive) | 87.5% (inactive) | 102% (inactive) | 1.34% (inactive) | 101 | 102 | -4.93% (inactive) | -7.78% (inactive)
CN(C)S(=O)(=O)c1ccc2c(c1)C(CC(=O)O)OC2=O (stereo not given) | 94 | 96.5% (inactive) | 94% (inactive) | 111% (inactive) | 96.1% (inactive) | -0.855% (inactive) | 96.9 | 96.1 | -1.6% (inactive) | 17.1% (inactive)
O=C(CN1C(=O)c2ccccc2S1(=O)=O)NCc1ccccn1 | 94 | 92% (inactive) | 94% (inactive) | 86.1% (inactive) | 98.5% (inactive) | 0.67% (inactive) | 97.8 | 98.5 | -1.43% (inactive) | 1.11% (inactive)
Cc1cc(C(F)F)n2ncc(C(=O)NC3CCCCCC3)c2n1 | 89.5 | 86% (inactive) | 89.5% (inactive) | 78.1% (inactive) | 89.9% (inactive) | -0.225% (inactive) | 90.2 | 89.9 | -4.74% (inactive) | 8.69% (inactive)
Cc1nc2nc(Cc3ccccc3)[nH]n2c(=O)c1Cc1ccccc1 | 117 | 104% (inactive) | 117% (inactive) | 96.6% (inactive) | 96.2% (inactive) | 8.81% (inactive) | 87.4 | 96.2 | -0.53% (inactive) | 1.64% (inactive)
CC(C(=O)c1ccccc1)n1cnc2ccccc2c1=O (stereo not given) | 94.5 | 87% (inactive) | 94.5% (inactive) | 86.6% (inactive) | 89.6% (inactive) | 9.12% (inactive) | 80.5 | 89.6 | -5.73% (inactive) | 2.42% (inactive)
CC(C(=O)OCn1nnc2ccccc2c1=O)N1C(=O)c2ccccc2C1=O (stereo not given) | 110 | 100% (inactive) | 110% (inactive) | 93.9% (inactive) | 86.6% (inactive) | -21% (inactive) | 108 | 86.6 | -1.45% (inactive) | 30.2% (active)
O=C(CSc1nnc(-c2ccccc2)c(-c2ccccc2)n1)N1CCOCC1 | 97 | 93% (inactive) | 97% (inactive) | 101% (inactive) | 85.3% (inactive) | 12.8% (inactive) | 72.5 | 85.3 | 0% (inactive) | -5.48% (inactive)
CCOC(=O)c1oc2ccccc2c1CSc1nnnn1-c1ccc(OC)cc1 | 82.5 | 69% (inactive) | 82.5% (inactive) | 77.4% (inactive) | 75% (inactive) | 1.07% (inactive) | 73.9 | 75 | -4.8% (inactive) | 0.16% (inactive)
CCOc1c(C)cc2[nH]c(CCC(=O)O)nc2c1C | 123 | 103% (inactive) | 123% (inactive) | 95.4% (inactive) | 93.2% (inactive) | -1.08% (inactive) | 94.3 | 93.2 | -6.58% (inactive) | 14.4% (inactive)
Cc1cc(C(=O)NCc2ccc(S(N)(=O)=O)cc2)cs1 | 84.5 | 87.5% (inactive) | 84.5% (inactive) | 105% (inactive) | 104% (inactive) | 13% (inactive) | 90.7 | 104 | -5.73% (inactive) | 4.1% (inactive)
